“And” between values parts separate entries of the source, which are not always exact repeats. Equal entries are not always repeated.
Test system: Fibroblast
Assay: Multiplex assay against human fibroblast
Assay type: toxicity, cell-based
Method in brief: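 Per cents of healthy-nucleus cells form the tubulin, mitochondrial-mass and membrane-permeability phenotype values. Live cells were stained at seeding with Hoechst33342, BioTracker Green Microtubule Cytoskeleton Dye, MitoTracker Red and Annexin V Alexa Fluor 680. After compound addition they were imaged on a CQ1 microscope at 37°C and 5% CO2, and CellPathfinder machine-learning gating split them into Hoechst high-intensity objects or normal cells, normal cells into healthy, pyknosed or fragmented nuclei, and pyknosed cells into mitotic or apoptotic.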

[1] = 12 h, 1 µM, compound concentration 1 uM, replicate 1
[2] = 12 h, 1 µM, compound concentration 1 uM, replicate 2
[3] = 12 h, 10 µM, compound concentration 10 uM, replicate 1
[4] = 12 h, 10 µM, compound concentration 10 uM, replicate 2
[5] = 24 h, 1 µM, compound concentration 1 uM, replicate 1
[6] = 24 h, 1 µM, compound concentration 1 uM, replicate 2
[7] = 24 h, 10 µM, compound concentration 10 uM, replicate 1
[8] = 24 h, 10 µM, compound concentration 10 uM, replicate 2
[9] = 48 h, 10 µM, compound concentration 10 uM, replicate 1
[10] = 48 h, 10 µM, compound concentration 10 uM, replicate 2

CNC(=O)c1ccc(Nc2ncc(C(F)(F)F)c(NCc3nccnc3N(C)S(C)(=O)=O)n2)cc1 [DEFACTINIB]
Population Apoptotic (%) [1]: 66% and 80% | Population Fragmented Nuclei (%) [1]: 31% and 21% | Population Healthy Nuclei (%) [1]: 51% and 60% | Population Hoechst High Intensity Objects (%) [1]: 12% and 14% | Population Membrane Permeable-Phenotype (%) [1]: 8% and 23% | Population Mitochondria Different-Phenotype (%) [1]: 2% and 4% | Population Mitotic Cells (%) [1]: 33% and 20% | Population Normal (%) [1]: 87% and 85% | Population Pyknosed Nuclei (%) [1]: 17% | Total Cell Count [1]: 217 and 234 | Population Apoptotic (%) [2]: 25% and 42% | Population Fragmented Nuclei (%) [2]: 60% and 57% | Population Healthy Nuclei (%) [2]: 32% and 27% | Population Hoechst High Intensity Objects (%) [2]: 22% and 35% | Population Membrane Permeable-Phenotype (%) [2]: 0% and 7% | Population Mitochondria Different-Phenotype (%) [2]: 15% and 23% | Population Mitotic Cells (%) [2]: 75% and 57% | Population Normal (%) [2]: 77% and 64% | Population Pyknosed Nuclei (%) [2]: 6% and 14% | Population Tubulin-Different-Phenotype (%) [2]: 20% and 38% | Total Cell Count [2]: 79 and 73 | Population Apoptotic (%) [3]: 90% and 80% | Population Fragmented Nuclei (%) [3]: 24% and 29% | Population Healthy Nuclei (%) [3]: 58% | Population Hoechst High Intensity Objects (%) [3]: 8% | Population Membrane Permeable-Phenotype (%) [3]: 21% and 7% | Population Mitochondria Different-Phenotype (%) [3]: 3% | Population Mitotic Cells (%) [3]: 9% and 20% | Population Normal (%) [3]: 91% | Population Pyknosed Nuclei (%) [3]: 17% and 12% | Total Cell Count [3]: 208 and 174 | Population Apoptotic (%) [4]: 42% and 33% | Population Fragmented Nuclei (%) [4]: 42% and 66% | Population Healthy Nuclei (%) [4]: 47% and 25% | Population Hoechst High Intensity Objects (%) [4]: 24% and 47% | Population Membrane Permeable-Phenotype (%) [4]: 12% and 0% | Population Mitochondria Different-Phenotype (%) [4]: 18% and 50% | Population Mitotic Cells (%) [4]: 57% and 66% | Population Normal (%) [4]: 75% and 52% | Population Pyknosed Nuclei (%) [4]: 10% and 7% | Population Tubulin-Different-Phenotype (%) [4]: 54% and 40% | Total Cell Count [4]: 93 and 74 | Population Apoptotic (%) [5]: 66% and 85% | Population Fragmented Nuclei (%) [5]: 23% and 35% | Population Healthy Nuclei (%) [5]: 59% and 48% | Population Hoechst High Intensity Objects (%) [5]: 18% and 11% | Population Mitochondria Different-Phenotype (%) [5]: 3% and 7% | Population Mitotic Cells (%) [5]: 33% and 14% | Population Normal (%) [5]: 81% and 88% | Population Pyknosed Nuclei (%) [5]: 16% and 15% | Total Cell Count [5]: 205 and 241 | Population Fragmented Nuclei (%) [6]: 55% and 61% | Population Healthy Nuclei (%) [6]: 39% and 19% | Population Hoechst High Intensity Objects (%) [6]: 30% and 29% | Population Mitochondria Different-Phenotype (%) [6]: 5% and 0% | Population Mitotic Cells (%) [6]: 100% and 40% | Population Normal (%) [6]: 69% and 70% | Total Cell Count [6]: 62 and 74 | Population Apoptotic (%) [7]: 80% and 73% | Population Fragmented Nuclei (%) [7]: 33% and 25% | Population Healthy Nuclei (%) [7]: 45% and 64% | Population Hoechst High Intensity Objects (%) [7]: 10% and 15% | Population Membrane Permeable-Phenotype (%) [7]: 21% and 10% | Population Mitotic Cells (%) [7]: 20% and 26% | Population Normal (%) [7]: 89% and 84% | Population Pyknosed Nuclei (%) [7]: 21% and 9% | Total Cell Count [7]: 210 and 186 | Population Apoptotic (%) [8]: 75% and 50% | Population Fragmented Nuclei (%) [8]: 49% and 57% | Population Healthy Nuclei (%) [8]: 44% and 37% | Population Hoechst High Intensity Objects (%) [8]: 27% and 35% | Population Membrane Permeable-Phenotype (%) [8]: 14% and 0% | Population Mitochondria Different-Phenotype (%) [8]: 10% and 13% | Population Mitotic Cells (%) [8]: 25% and 50% | Population Normal (%) [8]: 72% and 64% | Population Pyknosed Nuclei (%) [8]: 6% and 5% | Population Tubulin-Different-Phenotype (%) [8]: 46% and 26% | Total Cell Count [8]: 87 and 62

CCOC(=O)Nc1cc(-c2ccc(C)c(NS(C)(=O)=O)c2)nn2c(C)nnc12
Population Apoptotic (%) [1]: 75% | Population Fragmented Nuclei (%) [1]: 30% | Population Healthy Nuclei (%) [1]: 44% | Population Hoechst High Intensity Objects (%) [1]: 9% | Population Membrane Permeable-Phenotype (%) [1]: 9% | Population Mitochondria Different-Phenotype (%) [1]: 9% | Population Mitotic Cells (%) [1]: 24% | Population Normal (%) [1]: 90% | Population Pyknosed Nuclei (%) [1]: 24% | Population Tubulin-Different-Phenotype (%) [1]: 10% | Total Cell Count [1]: 184 | Population Apoptotic (%) [2]: 60% | Population Fragmented Nuclei (%) [2]: 55% | Population Healthy Nuclei (%) [2]: 34% | Population Hoechst High Intensity Objects (%) [2]: 35% | Population Membrane Permeable-Phenotype (%) [2]: 16% | Population Mitochondria Different-Phenotype (%) [2]: 16% | Population Mitotic Cells (%) [2]: 40% | Population Normal (%) [2]: 64% | Population Pyknosed Nuclei (%) [2]: 9% | Population Tubulin-Different-Phenotype (%) [2]: 11% | Total Cell Count [2]: 81 | Population Apoptotic (%) [3]: 70% and 66% | Population Fragmented Nuclei (%) [3]: 30% and 28% | Population Healthy Nuclei (%) [3]: 45% and 56% | Population Hoechst High Intensity Objects (%) [3]: 15% and 13% | Population Mitochondria Different-Phenotype (%) [3]: 9% and 14% | Population Mitotic Cells (%) [3]: 29% and 33% | Population Normal (%) [3]: 84% and 86% | Population Pyknosed Nuclei (%) [3]: 23% and 15% | Total Cell Count [3]: 84 and 231 | Population Apoptotic (%) [4]: 50% and 40% | Population Healthy Nuclei (%) [4]: 86% | Population Membrane Permeable-Phenotype (%) [4]: 9% and 0% | Population Mitotic Cells (%) [4]: 50% and 60% | Population Normal (%) [4]: 77% and 97% | Population Pyknosed Nuclei (%) [4]: 2% and 5% | Total Cell Count [4]: 88 and 101 | Population Apoptotic (%) [5]: 61% | Population Fragmented Nuclei (%) [5]: 31% | Population Healthy Nuclei (%) [5]: 55% | Population Hoechst High Intensity Objects (%) [5]: 12% | Population Membrane Permeable-Phenotype (%) [5]: 12% | Population Mitochondria Different-Phenotype (%) [5]: 2% | Population Mitotic Cells (%) [5]: 38% | Population Normal (%) [5]: 87% | Population Pyknosed Nuclei (%) [5]: 12% | Population Tubulin-Different-Phenotype (%) [5]: 2% | Total Cell Count [5]: 186 | Population Apoptotic (%) [6]: 50% | Population Fragmented Nuclei (%) [6]: 48% | Population Healthy Nuclei (%) [6]: 42% | Population Hoechst High Intensity Objects (%) [6]: 31% | Population Membrane Permeable-Phenotype (%) [6]: 26% | Population Mitochondria Different-Phenotype (%) [6]: 5% | Population Mitotic Cells (%) [6]: 50% | Population Normal (%) [6]: 68% | Population Pyknosed Nuclei (%) [6]: 8% | Population Tubulin-Different-Phenotype (%) [6]: 15% | Total Cell Count [6]: 66 | Population Apoptotic (%) [7]: 60% and 56% | Population Fragmented Nuclei (%) [7]: 22% and 18% | Population Healthy Nuclei (%) [7]: 47% and 66% | Population Hoechst High Intensity Objects (%) [7]: 6% and 12% | Population Membrane Permeable-Phenotype (%) [7]: 22% and 8% | Population Mitochondria Different-Phenotype (%) [7]: 6% and 4% | Population Mitotic Cells (%) [7]: 39% and 43% | Population Normal (%) [7]: 94% and 88% | Population Pyknosed Nuclei (%) [7]: 29% and 15% | Total Cell Count [7]: 100 and 225 | Population Healthy Nuclei (%) [8]: 46% and 90% | Population Membrane Permeable-Phenotype (%) [8]: 3% and 0% | Population Mitochondria Different-Phenotype (%) [8]: 10% and 16% | Population Mitotic Cells (%) [8]: 100% and 71% | Population Normal (%) [8]: 71% and 97% | Total Cell Count [8]: 88 and 137 | Population Apoptotic (%) [9]: 54% | Population Fragmented Nuclei (%) [9]: 30% | Population Healthy Nuclei (%) [9]: 56% | Population Hoechst High Intensity Objects (%) [9]: 16% | Population Membrane Permeable-Phenotype (%) [9]: 16% | Population Mitochondria Different-Phenotype (%) [9]: 0% | Population Mitotic Cells (%) [9]: 45% | Population Normal (%) [9]: 83% | Population Pyknosed Nuclei (%) [9]: 12% | Population Tubulin-Different-Phenotype (%) [9]: 8% | Total Cell Count [9]: 105 | Population Apoptotic (%) [10]: 100% | Population Fragmented Nuclei (%) [10]: 18% | Population Healthy Nuclei (%) [10]: 80% | Population Hoechst High Intensity Objects (%) [10]: 10% | Population Membrane Permeable-Phenotype (%) [10]: 2% | Population Mitochondria Different-Phenotype (%) [10]: 1% | Population Mitotic Cells (%) [10]: 0% | Population Normal (%) [10]: 89% | Population Pyknosed Nuclei (%) [10]: 0% | Population Tubulin-Different-Phenotype (%) [10]: 1% | Total Cell Count [10]: 114
